Measured values reported in ChEMBL document CHEMBL4477184, “Pelianthinarubins A and B, Red Pyrroloquinoline Alkaloids from the Fruiting Bodies of the Mushroom Mycena pelianthina” (J Nat Prod, 2016).
Active and inactive are the calls of the source.

Assays:
Format in all cases: functional, organism-based
Escherichia coli = experiment: Antibacterial activity against Escherichia coli after 24 hrs by plate diffusion assay
In short: (§1)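 Paper discs (6 mm diameter, 0.5 mm thick) were loaded with 0.1 or 0.5 mg of sample dissolved in distilled water and dried under sterile conditions. The discs were then placed on agar plates inoculated with the test bacterium and incubated at 37 °C for 24 h.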

Brevibacillus brevis = experiment: Antibacterial activity against Bacillus brevis after 24 hrs by plate diffusion assay; in short: as §1
Bacillus subtilis = experiment: Antibacterial activity against Bacillus subtilis after 24 hrs by plate diffusion assay; in short: as §1
Cladosporium cucumerinum = experiment: Antifungal activity against Cladosporium cucumerinum after 48 hrs by plate diffusion assay
In short: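 Disc diffusion assay. Paper discs (6 mm) were loaded with 0.1 or 0.5 mg of sample from distilled water and dried under sterile conditions. The discs were laid on agar plates inoculated with Cladosporium cucumerinum, and the plates were incubated at 18 °C for 48 h.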

Folsomia candida = experiment: Insecticidal activity against Folsomia candida
Lepidium sativum = experiment: Herbicidal activity against Lepidium sativum

Measured: Activity

C[N+](C)(C)[C@@H](Cc1cn([C@@H]2CCN3C4=C2C(=O)C(=O)c2[nH]cc(c24)C[C@H]3C(=O)O)cn1)C(=O)O
inactive: Escherichia coli | Brevibacillus brevis | Bacillus subtilis | Cladosporium cucumerinum | Folsomia candida | Lepidium sativum

C[N+](C)(C)[C@H](C(=O)O)[C@H](O)c1cn([C@@H]2CCN3C4=C2C(=O)C(=O)c2[nH]cc(c24)C[C@H]3C(=O)O)cn1
inactive: Escherichia coli | Brevibacillus brevis | Bacillus subtilis | Cladosporium cucumerinum | Folsomia candida | Lepidium sativum
